Source: ChEMBL document CHEMBL4038321, “Design, Synthesis, and Pharmacokinetics of a Bone-Targeting Dual-Action Prodrug for the Treatment of Osteoporosis” (J Med Chem, 2017)

Columns and labels:
[1] = test system: Plasma; test: Drug metabolism in rat plasma assessed as tritium label liberation preincubated with rat plasma followed by bovine bone powder addition measured after 30 mins; format: ADME, cell-free; details: 0.5 h
How it was run: (§1)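 Tritium-labelled conjugate incubated in rat plasma at 37 °C. At fixed times the incubate was stirred with bovine bone powder to adsorb intact conjugate and any cleaved bisphosphonate. Unbound radioactivity in the supernatant was then counted as liberated label.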

[2] = test system: Plasma; test: Drug metabolism in rat plasma assessed as tritium label liberation preincubated with rat plasma followed by bovine bone powder addition measured after 4 hrs; format: ADME, cell-free; how it was run: as §1
[3] = test system: Plasma; test: Drug metabolism in rat plasma assessed as tritium label liberation preincubated with rat plasma followed by bovine bone powder addition measured after 24 hrs; format: ADME, cell-free; how it was run: as §1
[4] = test system: Serum; test: Drug metabolism in rat serum assessed as tritium label liberation preincubated with bovine bone powder followed by rat serum addition measured after 24 hrs; format: ADME, cell-free
How it was run: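 Tritium-labelled conjugate first bound to bovine bone powder for 30 min in buffer. The powder was filtered, resuspended and incubated in fresh rat serum. Buffer and inactivated serum were run alongside. Tritium liberated after 24 h was measured.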

[5] = test system: Rattus norvegicus; test: Toxicity in Sprague-Dawley rat at 31 uCi, iv administered via tail vein after 6 hrs; format: organism-based; details: in vivo
How it was run: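 Three female Sprague Dawley rats, about 23 weeks old on arrival, received an IV tail-vein injection of 5 mg/kg conjugate with 31.0 µCi [3H] per rat. Vehicle was 10% Poloxamer 188 adjusted to pH 8.0 with NaHCO3 and diluted 1:1 with PBS. Tolerability was observed over 6 h with blood sampling, and the study ended at 6 h.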

[6] = test system: Liver; test: Drug uptake in Sprague-Dawley rat liver at 31 uCi, iv after 6 hrs by scintillation counting method; format: ADME, organism-based; details: in vivo
How it was run: (§2)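 Three female Sprague Dawley rats, about 23 weeks old. IV tail-vein dose of 5 mg/kg 3H-conjugate (31.0 µCi/rat) in 10% Poloxamer 188, pH 8.0 with NaHCO3, diluted 1:1 with PBS. Blood was drawn at 0.5 to 6 h. At 6 h tissues, including long bones, were taken and analysed for radioactivity by oxidation and scintillation counting.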

[7] = test system: Bone; test: Drug uptake in Sprague-Dawley rat bone at 31 uCi, iv after 6 hrs by scintillation counting method; format: ADME, organism-based, Bone element; details: in vivo; how it was run: as §2
[8] = test system: Bone; test: Drug uptake in Sprague-Dawley rat bone at 8.9 uCi, iv administered as bolus dose after 6 hrs; format: ADME, organism-based, Bone element; details: in vivo
How it was run: (§3)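 Female Sprague Dawley rats, about 13 weeks old, in five groups of three. Single IV tail-vein bolus of mixed 3H-conjugate (8.90 µCi/rat) and 14C-conjugate (1.77 µCi/rat), total dose 5.0 mg/kg. Vehicle was 10% Poloxamer 188, brought to pH 8.0 with NaHCO3, then diluted with an equal volume of PBS. Groups were killed at 6 h, 1, 7, 14 and 28 days. Tissues and femurs were incinerated in a biological oxidizer. Values are % of administered dose, with skeleton taken as 8% of body weight, averaged over three rats.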

[9] = test system: Bone; test: Drug uptake in Sprague-Dawley rat bone at 8.9 uCi, iv administered as bolus dose after 1 day; format: ADME, organism-based, Bone element; details: in vivo, 24 h; how it was run: as §3
[10] = test system: Bone; test: Drug uptake in Sprague-Dawley rat bone at 8.9 uCi, iv administered as bolus dose after 7 days; format: ADME, organism-based, Bone element; details: in vivo, 168 h; how it was run: as §3
[11] = test system: Bone; test: Drug uptake in Sprague-Dawley rat bone at 8.9 uCi, iv administered as bolus dose after 14 days; format: ADME, organism-based, Bone element; details: in vivo, 336 h; how it was run: as §3
[12] = test system: Liver; test: Drug uptake in Sprague-Dawley rat liver at 8.9 uCi, iv administered as bolus dose after 6 hrs; format: ADME, organism-based; details: in vivo; how it was run: as §3
[13] = test system: Liver; test: Drug uptake in Sprague-Dawley rat liver at 8.9 uCi, iv administered as bolus dose after 1 day; format: ADME, organism-based; details: in vivo, 24 h; how it was run: as §3
[14] = test system: Liver; test: Drug uptake in Sprague-Dawley rat liver at 8.9 uCi, iv administered as bolus dose after 7 days; format: ADME, organism-based; details: in vivo, 168 h; how it was run: as §3
[15] = test system: Liver; test: Drug uptake in Sprague-Dawley rat liver at 8.9 uCi, iv administered as bolus dose after 14 days; format: ADME, organism-based; details: in vivo, 336 h; how it was run: as §3
[16] = test system: Spleen; test: Drug uptake in Sprague-Dawley rat spleen at 8.9 uCi, iv administered as bolus dose after 6 hrs; format: ADME, organism-based; details: in vivo
How it was run: (§4)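 Female Sprague Dawley rats, about 13 weeks old on arrival, in five groups of three. Single IV tail-vein bolus of mixed [3H]- and [14C]-labelled conjugate (8.90 and 1.77 µCi/rat), total 5.0 mg/kg. Vehicle was 10% Poloxamer 188 adjusted to pH 8.0 with NaHCO3, then diluted with an equal volume of PBS. Groups killed at 6 h, 1, 7, 14 and 28 days. Spleen radioactivity measured by oxidizer incineration and reported as percent of administered dose, averaged over three rats.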

[17] = test system: Spleen; test: Drug uptake in Sprague-Dawley rat spleen at 8.9 uCi, iv administered as bolus dose after 1 day; format: ADME, organism-based; details: in vivo, 24 h; how it was run: as §4
[18] = test system: Spleen; test: Drug uptake in Sprague-Dawley rat spleen at 8.9 uCi, iv administered as bolus dose after 7 days; format: ADME, organism-based; details: in vivo, 168 h; how it was run: as §4
[19] = test system: Spleen; test: Drug uptake in Sprague-Dawley rat spleen at 8.9 uCi, iv administered as bolus dose after 14 days; format: ADME, organism-based; details: in vivo, 336 h; how it was run: as §4
[20] = test system: Kidney; test: Drug uptake in Sprague-Dawley rat kidney at 8.9 uCi, iv administered as bolus dose after 6 hrs; format: ADME, organism-based; details: in vivo; how it was run: as §3
[21] = test system: Kidney; test: Drug uptake in Sprague-Dawley rat kidney at 8.9 uCi, iv administered as bolus dose after 1 day; format: ADME, organism-based; details: in vivo, 24 h; how it was run: as §3
[22] = test system: Kidney; test: Drug uptake in Sprague-Dawley rat kidney at 8.9 uCi, iv administered as bolus dose after 7 days; format: ADME, organism-based; details: in vivo, 168 h; how it was run: as §3
[23] = test system: Kidney; test: Drug uptake in Sprague-Dawley rat kidney at 8.9 uCi, iv administered as bolus dose after 14 days; format: ADME, organism-based; details: in vivo, 336 h; how it was run: as §3
[24] = test system: Heart; test: Drug uptake in Sprague-Dawley rat heart at 8.9 uCi, iv administered as bolus dose after 6 hrs; format: ADME, organism-based; details: in vivo; how it was run: as §3
[25] = test system: Heart; test: Drug uptake in Sprague-Dawley rat heart at 8.9 uCi, iv administered as bolus dose after 1 day; format: ADME, organism-based; details: in vivo, 24 h; how it was run: as §3
[26] = test system: Heart; test: Drug uptake in Sprague-Dawley rat heart at 8.9 uCi, iv administered as bolus dose after 7 days; format: ADME, organism-based; details: in vivo, 168 h; how it was run: as §3
[27] = test system: Brain; test: Drug uptake in Sprague-Dawley rat brain at 8.9 uCi, iv administered as bolus dose after 6 hrs; format: ADME, organism-based; details: in vivo; how it was run: as §3
[28] = test system: Brain; test: Drug uptake in Sprague-Dawley rat brain at 8.9 uCi, iv administered as bolus dose after 1 day; format: ADME, organism-based; details: in vivo, 24 h; how it was run: as §3
[29] = Drug metabolism in rat plasma at 100 uM measured after 24 hrs by HPLC analysis; format: ADME, cell-free; details: read-out: Drug metabolism
How it was run: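 Conjugate incubated in rat plasma at 37 °C for 24 h and compared with inactivated control plasma. Aliquots were taken at 0, 1, 2, 4 and 24 h and quenched with methanol containing 1.0 M HCl, then centrifuged. Remaining conjugate in the supernatant was quantified by reverse-phase HPLC with UV detection at 254 nm.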

[30] = test system: Bone; test: Drug uptake in Sprague-Dawley rat bone at 8.9 uCi, iv administered as bolus dose after 28 days; format: ADME, organism-based, Bone element; details: in vivo, 672 h; how it was run: as §3
[31] = test system: Liver; test: Drug uptake in Sprague-Dawley rat liver at 8.9 uCi, iv administered as bolus dose after 28 days; format: ADME, organism-based; details: in vivo, 672 h; how it was run: as §3
[32] = test system: Spleen; test: Drug uptake in Sprague-Dawley rat spleen at 8.9 uCi, iv administered as bolus dose after 28 days; format: ADME, organism-based; details: in vivo, 672 h; how it was run: as §4
[33] = test system: Kidney; test: Drug uptake in Sprague-Dawley rat kidney at 8.9 uCi, iv administered as bolus dose after 28 days; format: ADME, organism-based; details: in vivo, 672 h; how it was run: as §3
[34] = test system: Rattus norvegicus; test: Toxicity in Sprague-Dawley rat assessed as behavioral change at 8.9 uCi, iv administered as bolus dose after 28 dyas; format: organism-based; details: in vivo
How it was run: (§5)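 Same dual-label study: female Sprague Dawley rats got one IV tail-vein bolus of [3H] (8.90 µCi) plus [14C] (1.77 µCi) conjugate, total 5.0 mg/kg, in Poloxamer 188/PBS vehicle at pH 8.0. Groups of three were sacrificed up to 28 days after dosing.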

[35] = test system: Rattus norvegicus; test: Toxicity in Sprague-Dawley rat assessed as unusual reaction at 8.9 uCi, iv administered as bolus dose after 28 dyas; format: organism-based; details: in vivo; how it was run: as §5

[3H]c1ccc(C(F)(F)[C@@H](/C=C/[C@H]2CCC(=O)N2CCCCCCC(=O)OCC)OC(=O)Cc2ccc(COC(=O)N[C@@H](CC(C)C)C(=O)N[C@@H](CCCNC(=N)N)C(=O)Nc3ccc(COC(=O)NCCCC(O)(P(=O)(O)O)P(=O)(O)O)cc3)cc2)cc1
Drug metabolism [1]: 27% | Drug metabolism [2]: 44% | Drug metabolism [3]: 53% | Drug metabolism [4]: < 3% | Activity [5]: Toxic | Drug uptake [6]: Active | Drug uptake [7]: 2.5 %ID | Drug uptake [8]: 2.1 %ID | Drug uptake [9]: 2.12 %ID | Drug uptake [10]: 1.3 %ID | Drug uptake [11]: 0.8 %ID | Drug uptake [12]: 8.95 %ID | Drug uptake [13]: 2.33 %ID | Drug uptake [14]: 0.48 %ID | Drug uptake [15]: 0.3 %ID | Drug uptake [16]: 0.35 %ID | Drug uptake [17]: 0.22 %ID | Drug uptake [18]: 0.076 %ID | Drug uptake [19]: 0.039 %ID | Drug uptake [20]: 0.21 %ID | Drug uptake [21]: 0.11 %ID | Drug uptake [22]: 0.053 %ID | Drug uptake [23]: 0.026 %ID | Drug uptake [24]: 0.025 %ID | Drug uptake [25]: 0.021 %ID | Drug uptake [26]: 0.014 %ID | Drug uptake [27]: 0.022 %ID | Drug uptake [28]: 0.025 %ID | metabolised at 24 h, 100 µM [29]: 55% | Drug uptake [30]: 0.74 %ID | Drug uptake [31]: 0.08 %ID | Drug uptake [32]: 0.037 %ID | Drug uptake [33]: 0.017 %ID | Activity [34]: Non-Toxic | Activity [35]: Non-Toxic
